Screens deposited in PubChem BioAssay by Broad Institute.
An excerpt weighted towards active compounds, which were near 4.3% of everything screened.
ALR H2O2 inh = blocks human ALR sulfhydryl oxidase activity; purified ALR, DTT oxidation, H2O2 HRP-luminol luminescence; 3.8% of 290,000 active; AID 485317; inhibition, % (test concentration not listed);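 active = mean replicate inhibition above about 79%, with every replicate also reaching it, limit read from the data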
Target sequence (P55789 whole entry, looked up): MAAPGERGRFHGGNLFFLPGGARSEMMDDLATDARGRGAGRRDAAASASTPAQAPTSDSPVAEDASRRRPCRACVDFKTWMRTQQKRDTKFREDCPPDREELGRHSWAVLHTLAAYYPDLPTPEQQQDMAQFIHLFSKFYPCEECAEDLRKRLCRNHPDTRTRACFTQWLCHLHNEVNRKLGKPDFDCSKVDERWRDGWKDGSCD
Rtt109 Vps75 = blocks Candida albicans Rtt109/Vps75 acetyltransferase activity. inhibition, % at 34.9 µM. purified Rtt109/Vps75, ThioGlo CoA-SH fluorescence, 4 h. 0.16% of 330,000 active. Q5AAJ8;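 active = inhibition of at least 50% in every replicate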
Target sequence (Q5AAJ8 whole entry, looked up): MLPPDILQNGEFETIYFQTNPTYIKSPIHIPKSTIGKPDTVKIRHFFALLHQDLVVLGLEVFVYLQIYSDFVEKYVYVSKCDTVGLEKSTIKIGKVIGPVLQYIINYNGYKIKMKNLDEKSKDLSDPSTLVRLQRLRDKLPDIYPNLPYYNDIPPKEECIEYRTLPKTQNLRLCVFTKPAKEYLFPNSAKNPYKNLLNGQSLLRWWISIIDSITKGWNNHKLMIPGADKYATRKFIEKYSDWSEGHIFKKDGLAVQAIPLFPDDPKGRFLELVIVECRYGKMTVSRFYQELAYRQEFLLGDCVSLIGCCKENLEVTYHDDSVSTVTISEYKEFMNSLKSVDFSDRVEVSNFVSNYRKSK
CAL PDZ FP-1 = blocks peptide binding to human CAL PDZ domain; purified CAL PDZ, TMR-peptide fluorescence polarization, 1 h; inhibition, % at 20 µM; 0.02% of 330,000 active;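 active = highest replicate inhibition of at least 40%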
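Test system: tagged CAL PDZ domain / Buffer or medium: sodium phosphate/NaCl buffer pH 7.4 with TCEP, IgG, Thesit / Reagent: TMR-labelled reporter peptide T*-PRC34 bound in PDZ groove / Compound dosing: single point, 20 µM / Schedule: 1 h incubation at room temperature before polarization reading / Technique: fluorescence polarization (mP) / Benchmarks: unlabelled peptide, DMSO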
DYRK1A inh = blocks rat Dyrk1A kinase activity. inhibition, % at 12.5 µM. 0.43% of 310,000 active. AID 504441. Q63470. ADP-Glo luminescence, NFATc1 peptide; in the data active = inhibition above about 50%
CAL PDZ FP-2 = CAL PDZ (human) peptide binding inhibition; Q9HD26; purified CAL PDZ, TMR-peptide fluorescence polarization, 1 h; inhibition, % at 24.9 µM; 0.92% of 300,000 active; AID 602252;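 active = mean inhibition of at least 30% with at least half of replicates also reaching 30%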
Of the large screens only hits and unclear results are named; the others gave an inactive call.

C/C(=N\NC(=O)CCCNc1ccc(C)cc1)c1ccccn1	ALR H2O2 inh 98.4
CCC(CC)NC(=O)COC(=O)c1ccc(OCC(=O)Nc2ccccc2OC)c(OC)c1	CAL PDZ FP-2 43.9 (no result: DYRK1A inh)
Cc1c(Cc2ccccc2)c(=O)oc2c(C)c(OC(C)C(=O)N[C@@H](Cc3ccccc3)C(=O)O)ccc12 (stereo partly drawn)	ALR H2O2 inh 97.4
CN(C)C1=NCCN1CCc1ccccc1	none
O=C(c1cc(COc2ccccc2)on1)N1CCCC(OCc2cccnc2)C1 (stereo not drawn)	none
O=C(Nc1ccc(O)cc1)/C(=C\c1ccncc1)NC(=O)c1ccccc1	ALR H2O2 inh 99.5
CCOc1cc(/C=N/NC(=O)N/N=C/c2ccc(O)c(OCC)c2)ccc1O	ALR H2O2 inh 98.8 (no result: Rtt109 Vps75, CAL PDZ FP-1, DYRK1A inh, CAL PDZ FP-2)
Cc1c(NC(=O)/C(C#N)=C/c2ccc(-c3ccccc3Cl)o2)c(=O)n(-c2ccccc2)n1C	ALR H2O2 inh 88
O=C(O)c1cc2ncc(CCO)cn2n1	none
FC(F)(F)c1ccc(C2Nc3cccc4cccc(c34)N2)cc1	none (no result: ALR H2O2 inh)
Cc1ccc(NC(=O)CCCn2c(=O)oc3ccccc32)c(O)c1	none
C(=Nc1ccc(N2CCOCC2)cc1)c1c[nH]c2ccccc12	ALR H2O2 inh 99.1 (no result: CAL PDZ FP-2)
COc1ccccc1CNC(=O)CCC1N=C2c3ccccc3N=C(SCC(=O)NCC3CCCO3)N2C1=O (stereo not drawn)	none
COc1ccc(NS(=O)(=O)c2ccc(N3CCCC3)c(N)c2)cc1	ALR H2O2 inh 92
Cc1c(C(=O)N2CCOCC2)c(S(=O)(=O)Nc2cccc(C#N)c2)c(C)n1C	CAL PDZ FP-2 68.0
CC(C(=O)Nc1ccc(O)cc1C(=O)O)N1C(=O)/C(=C\c2cccs2)SC1=S (stereo not drawn)	ALR H2O2 inh 87
O=[N+]([O-])c1ccc(/C=C2\CCC(C3=CCCC3)=C2N2CCOCC2)cc1	ALR H2O2 inh 97.5
O=C1COc2ccc(C(=O)c3ccccc3C(=O)NCc3ccco3)cc2N1	Rtt109 Vps75 72.5
COc1ccccc1/C=C/C=N/NC(=O)c1cccs1	none (no result: CAL PDZ FP-2)
COc1ccc(C(C[N+](=O)[O-])c2c(C)[nH]n(-c3ccccc3)c2=O)cc1 (stereo not drawn)	none (no result: CAL PDZ FP-1)
CCn1c(SCC(=O)c2ccccc2)nc2sc3c(c2c1=O)CCN(C)C3	ALR H2O2 inh 99
COc1ccccc1-c1nnc2n1N=C(C(C)(C)C)CS2	none
N#Cc1c(-c2ccccc2)ccnc1Oc1ccccc1	none (no result: ALR H2O2 inh)
CC(=O)c1ccc(NC(=O)CN2C(=O)COc3ccc(S(=O)(=O)N4CCCC4)cc32)cc1	none
COc1ccc(CNC(=O)Cc2cn(C)c3ccccc23)c(OC)c1	none
CCOC(=O)c1c(N)sc2c(OC)c(Br)ccc12	ALR H2O2 inh 99
Cc1ccc(NC(=O)CN2CCCC2c2cccn2C)c(Br)c1 (stereo not drawn)	CAL PDZ FP-2 39 (no result: DYRK1A inh)
C=CCNc1nc2ccccc2nc1NS(=O)(=O)c1ccc(Br)cc1	none
COc1ccc2cc(S(=O)(=O)N3CCN(C)CC3)ccc2c1	none
COc1ccccc1NC(=O)C(C)OC(=O)C1CCN(S(=O)(=O)c2ccc(C)c(C)c2)CC1 (stereo not drawn)	none (no result: DYRK1A inh)
Cc1[nH]c2ccccc2c1N=Nc1cc(C(=O)O)cc(C(=O)O)c1	none (no result: DYRK1A inh)
CCN(c1ccc(NC(=O)CSc2nnc3nc(C)cc(C)n23)cc1)C(C)C	ALR H2O2 inh 99
O=C(CCCN1C(=O)/C(=C/c2ccccc2)SC1=S)Nc1ccccc1O	none
CCc1nn(C(C)C(=O)NCc2cccc(OC)c2)c(=O)c2cc3occc3n12 (stereo not drawn)	none (no result: CAL PDZ FP-2)
COCCn1cnnc1SCC(=O)c1ccc(S(=O)(=O)N2CCCC2)cc1	ALR H2O2 inh 87
O=C(CSc1ccc2c(c1)OCCO2)Nc1ccc(N2CCOCC2)cc1	none
Cc1c(OCC(=O)NC(Cc2ccc(Cl)cc2)C(=O)O)ccc2c3c(c(=O)oc12)CCCC3 (stereo not drawn)	ALR H2O2 inh 97.5
O=C(COC(=O)c1ccc(NC(=O)C2CC=CCC2C(=O)O)cc1)c1ccccc1 (stereo not drawn)	CAL PDZ FP-2 66.8 (no result: CAL PDZ FP-1)
COc1ccc(C(Nc2ccccn2)c2oc(CO)cc(=O)c2O)cc1 (stereo not drawn)	ALR H2O2 inh 97.9
CCc1c(O)nc(SCC(=O)Nc2nc3ccccc3s2)n(C2CCCCC2)c1=O	ALR H2O2 inh 92.2 (no result: DYRK1A inh)
CCCCCCCCN1[C@@H](CC(C)=O)c2cc(C(F)(F)F)ccc2S1(=O)=O	none
O=C(COc1ccccc1C(=O)N/N=C\c1ccc(O)c(O)c1)N/N=C/c1ccc(O)c(O)c1	ALR H2O2 inh 98.9
CCNc1nc(NC(C)(C)C)nc(Oc2ccc(=O)n(-c3ccccc3)n2)n1	none
COc1ccc(CCN=C(N)NS(=O)(=O)c2ccc(C)c(C)c2)cc1	none
CCC(=O)N(Cc1cc(=O)[nH]c2ccccc12)c1ccc(C)cc1	none
O=c1ccc(-c2nc3ccccc3n2Cc2ccc(Cl)cc2)c[nH]1	CAL PDZ FP-2 41.2 (no result: ALR H2O2 inh, CAL PDZ FP-1)
C[n+]1cn(Cc2ccc(C#N)cc2)c2ccccc21	none
COc1ccc(/C=C/C(=O)OCC(=O)Nc2ccc3[nH]c(=O)[nH]c3c2)cc1OC	none
CCN1C(=O)/C(=C/N(C)C)c2ccccc21	ALR H2O2 inh 99.2 (no result: CAL PDZ FP-2)
COc1ccc(-c2n[nH]c(=S)o2)c(OC)c1	ALR H2O2 inh 90
COc1ccc(/C=N/NC(=O)c2ccc(=O)[nH]n2)cc1OC	none
CC(=O)C1=NOC(CNC(=O)c2c(-c3ccccc3Cl)noc2C)C1 (stereo not drawn)	CAL PDZ FP-2 45 (no result: ALR H2O2 inh)
CCN(CCNS(=O)(=O)c1ccc2[nH]c(=O)sc2c1)c1ccccc1	ALR H2O2 inh 98.2 (no result: CAL PDZ FP-2)
COC(=O)CS(=O)(=O)c1ccsc1C(=O)Nc1ccc(F)c(F)c1	none
C=CCn1c(N)c(C(=O)NCc2ccco2)sc1=S	ALR H2O2 inh 98 (no result: CAL PDZ FP-2)
COc1ccc(C(=O)Nc2cc(C)on2)cc1S(=O)(=O)N1CC(c2ccccc2)CC1=O (stereo not drawn)	none
NNc1nc2c(-c3cccc(C(F)(F)F)c3)nnn2c2ccccc12	none
C=CCn1c(SCC(=O)OC)nc2sc3c(c2c1=O)CCN(C)C3	ALR H2O2 inh 99 (no result: Rtt109 Vps75, CAL PDZ FP-1, DYRK1A inh, CAL PDZ FP-2)
Brc1ccc([C@H]2CN3CCSC3=N2)cc1	none
O=S(=O)(c1ccc(Br)s1)N1CCC(Cc2ccccc2)CC1	none
COc1cc2c(cc1OC)CC(=O)NC=C2	none (no result: ALR H2O2 inh, DYRK1A inh)
COc1ccc(NC(=O)CSc2nc3sc(C)cc3c(=O)n2C)c(OC)c1	CAL PDZ FP-2 80 (no result: ALR H2O2 inh)
CC(=O)c1cc(NC(=O)c2ccc(Cl)cc2)c(=O)oc1/C=C/N(C)C	ALR H2O2 inh 97
COc1ccccc1C(=O)NCCN1CCN(c2ccccc2)CC1	ALR H2O2 inh 97
Cc1cc(C)nc(SCc2csc(N)n2)n1	none (no result: ALR H2O2 inh, DYRK1A inh)
CCn1nc(NS(=O)(=O)c2ccccc2)c2cc3cc(C)ccc3nc21	ALR H2O2 inh 80.7
COc1ccc(C(=O)Nc2cc(C(C)=O)c(C)oc2=O)cc1	ALR H2O2 inh 92
O=C(CNc1ccc2ccccc2c1)NNC1=NCCC1	ALR H2O2 inh 83.9 (no result: Rtt109 Vps75)
